{"data": "Results pooled from the literature", "ADORA2B": "Adenosine receptor A2b (ADORA2B, Homo sapiens, UniProt P29275)", "PBRM1 BD2": "Protein polybromo-1, BD2 (PBRM1, Homo sapiens, UniProt Q86U86)", "BRD2 BD2": "Bromodomain-containing protein 2, BD2 (BRD2, Homo sapiens, UniProt P25440)", "PBRM1 bromodomain": "Protein polybromo-1, bromodomain (PBRM1, Homo sapiens, UniProt Q86U86)", "Abl1": "Tyrosine-protein kinase ABL1 (Abl1, Mus musculus, UniProt P00520)", "note": "Lines come from different studies, so protocols differ."}
{"Compound": "CCCN1CCCn2c1nc1c2c(=O)n(C)c(=O)n1C", "target": "ADORA2B", "test": "ligand displacement, radioligand", "conditions": "10 µM, cell membranes", "endpoint": "inhibition", "value": "1%"}
{"Compound": "O=[N+]([O-])OCC(CO[N+](=O)[O-])O[N+](=O)[O-]", "target": "Aldehyde dehydrogenase, mitochondrial (ALDH2, Homo sapiens, UniProt P05091)", "test": "enzyme activity, substrate", "endpoint": "Km", "value": "~20 µM"}
{"Compound": "O=c1nc2n(c3cccc(Cl)c13)CC/C2=C\\c1ccccc1", "target": "PBRM1 BD2", "test": "thermal stability, DSF", "conditions": "100 µM", "endpoint": "ΔTm", "value": "-6.11 °C"}
{"Compound": "Cc1cc2c(cc1N1C(=O)c3cccc4c(Cl)ccc(c34)C1=O)n(C)c(=O)n2C", "target": "BRD2 BD2", "test": "thermal stability, DSF", "conditions": "10 µM", "endpoint": "ΔTm", "value": "0.4 °C"}
{"Compound": "Nc1ncnc2occ(-c3ccc(NC(=O)Nc4cc(C(F)(F)F)ccc4F)cc3)c12", "target": "Casein kinase I isoform alpha-like (CSNK1A1L, Homo sapiens, UniProt Q8N752)", "test": "cell-free assay", "conditions": "20 µM", "endpoint": "remaining signal", "value": "39%"}
{"Compound": "Cc1cnc(Nc2ccc(OCCN3CCCC3)cc2)nc1Nc1cccc(S(=O)(=O)NC(C)(C)C)c1", "target": "PBRM1 BD2", "test": "thermal stability, DSF", "conditions": "10 µM", "endpoint": "ΔTm", "value": "0.23 °C"}
{"Compound": "CCC(/C=C1\\CCn2c1nc(=O)c1c(Cl)cccc12)CC", "target": "PBRM1 bromodomain", "test": "thermal stability, DSF", "conditions": "100 µM", "endpoint": "ΔTm", "value": "10.3 °C"}
{"Compound": "Oc1ccc(-c2nc(-c3ccncc3)c(-c3ccc(F)cc3)[nH]2)cc1", "target": "Protein polybromo-1, BD1 (PBRM1, Homo sapiens, UniProt Q86U86)", "test": "thermal stability, DSF", "conditions": "10 µM", "endpoint": "ΔTm", "value": "0 °C"}
{"Compound": "CCC/C=C1\\CCn2c1nc(=O)c1c(Cl)cccc12", "target": "PBRM1 BD2", "test": "thermal stability, DSF", "conditions": "100 µM", "endpoint": "ΔTm", "value": "3.03 °C"}
{"Compound": "C[S+]([O-])c1ccc(-c2nc(-c3ccncc3)c(-c3ccc(F)cc3)[nH]2)cc1 (stereo not shown)", "target": "PBRM1 bromodomain", "test": "thermal stability, DSF", "conditions": "10 µM", "endpoint": "ΔTm", "value": "1.33 °C"}
{"Compound": "CCC(CC)CC1CCn2c1nc(=O)c1c(Cl)cccc12 (racemic)", "target": "PBRM1 BD2", "test": "thermal stability, DSF", "conditions": "100 µM", "endpoint": "ΔTm", "value": "2.66 °C"}
{"Compound": "CN(C)C1CCN(CC#Cc2nn(C3CCCC3)c3nc(NCc4ccccc4)ncc23)C1 (stereo not shown)", "target": "Serine/threonine-protein kinase Sgk1 (SGK1, Homo sapiens, UniProt O00141)", "test": "enzyme activity, inhibitor, FRET", "conditions": "0.1 µM", "endpoint": "inhibition", "value": "6%"}
{"Compound": "NS(=O)(=O)c1ccc(Nc2nc(-c3ccc(F)cc3)c3ccccc3n2)cc1", "target": "BRD2 BD2", "test": "binding, competition with immobilised ligand", "conditions": "1 µM", "endpoint": "remaining binding", "value": "10%"}
{"Compound": "Cc1ccc(C(=O)Nc2ccc(CN3CCN(C)CC3)c(C(F)(F)F)c2)cc1C#Cc1cnc2cccnn12", "target": "Receptor tyrosine-protein kinase erbB-3 (ERBB3, Homo sapiens, UniProt P21860)", "test": "enzyme activity, inhibitor", "conditions": "23.5 nM", "endpoint": "remaining activity", "value": "82%"}
{"Compound": "CC/C=C1\\CCn2c1nc(=O)c1c(Cl)cccc12", "target": "PBRM1 bromodomain", "test": "thermal stability, DSF", "conditions": "100 µM", "endpoint": "ΔTm", "value": "5.03 °C"}
{"Compound": "Cc1cnc(NC2CCOCC2)nc1-n1cnc(C(=O)NC(CN)c2cc(F)cc(Cl)c2)c1 (stereo not shown)", "target": "Abl1", "test": "enzyme activity, inhibitor, radiometric", "conditions": "1 µM", "endpoint": "remaining activity", "value": "99%"}
{"Compound": "CCC(/C=C1\\CCn2c1nc(=O)c1ccc(O)cc12)CC", "target": "PBRM1 BD2", "test": "thermal stability, DSF", "conditions": "100 µM", "endpoint": "ΔTm", "value": "3.49 °C"}
{"Compound": "CC(C)(C)c1ccc(NC(c2ccccc2)c2ccc3ccccc3c2O)cc1 (stereo not shown)", "target": "CAAX prenyl protease 2 (Homo sapiens, UniProt Q9Y256)", "test": "enzyme activity, inhibitor", "conditions": "10 µM", "endpoint": "remaining activity", "value": "< 40%"}
{"Compound": "CC(C)(C)C/C=C1\\CCn2c1nc(=O)c1c(Cl)cccc12", "target": "PBRM1 bromodomain", "test": "thermal stability, DSF", "conditions": "100 µM", "endpoint": "ΔTm", "value": "7.06 °C"}
{"Compound": "CCCCN1CCCn2c1nc1c2c(=O)n(C)c(=O)n1C", "target": "ADORA2B", "test": "ligand displacement, radioligand", "conditions": "10 µM, cell membranes", "endpoint": "inhibition", "value": "3%"}
{"Compound": "COc1cc(NC(C)=O)c(Cl)cc1C(=O)Nc1nccs1", "target": "Muscarinic acetylcholine receptor M1 (CHRM1, Homo sapiens, UniProt P11229)", "test": "cell-free assay", "conditions": "10 µM", "endpoint": "inhibition", "value": "2.6%"}
{"Compound": "CCCOc1ccc(OC)c(F)c1C(=O)c1ccc(C(=O)N[C@@H]2CNC[C@H]2NC(=O)c2ccc3[nH]ncc3c2)cc1", "target": "Abl1", "test": "enzyme activity, inhibitor", "conditions": "10 µM", "endpoint": "remaining activity", "value": "63%"}
